Test results: ChEMBL document CHEMBL1140216, “Triazine compounds as antagonists at Bv8-prokineticin receptors” (J Med Chem, 2008)
pKi: −log10 of the molar value. Values belong to the compound of their own block, whether it stands above or below them.

What was measured:
[1] = target: T1, Prokineticin receptor 1 (Homo sapiens, UniProt Q8TCW9); experiment: Antagonist activity at PKR1 expressed in CHO cell membrane assessed as reduction of Bv8-induced increase in intracellular calcium level at 300 nM; assay type: functional, cell-based; parameters: scale not given: the % may be the effect or the level left
T1 sequence (Q8TCW9 whole entry): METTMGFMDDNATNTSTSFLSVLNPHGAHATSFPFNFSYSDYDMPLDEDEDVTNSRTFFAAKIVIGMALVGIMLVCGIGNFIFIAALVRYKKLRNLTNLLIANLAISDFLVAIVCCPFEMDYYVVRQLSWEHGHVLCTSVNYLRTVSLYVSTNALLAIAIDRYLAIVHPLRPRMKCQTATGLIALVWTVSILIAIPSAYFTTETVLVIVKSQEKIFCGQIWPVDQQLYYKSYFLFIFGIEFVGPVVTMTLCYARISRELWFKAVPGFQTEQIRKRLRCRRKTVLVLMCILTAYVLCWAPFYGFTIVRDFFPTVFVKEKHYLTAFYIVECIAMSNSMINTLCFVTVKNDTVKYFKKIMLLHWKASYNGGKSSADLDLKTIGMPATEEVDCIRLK
Outline: (§1)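 Intact CHO cells transfected with PKR1 or PKR2. Compound preincubated 4 min, then challenged with 1 nM Bv8, and fluorescence followed for 2 min. Intracellular Ca2+ was read as the 340/380 nm […] ratio, and the result was scored as the percentage of cells responding to Bv8.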

[2] = target: T1, Prokineticin receptor 1; experiment: Antagonist activity at PKR1 expressed in CHO cell membrane assessed as reduction of Bv8-induced increase in intracellular calcium level at 100 nM; assay type: functional, cell-based; parameters: scale not given: the % may be the effect or the level left; outline: as §1
[3] = target: T2, Prokineticin receptor 2 (Homo sapiens, UniProt Q8NFJ6); experiment: Displacement of [I125]MIT from PKR2 expressed in CHO cell membrane; assay type: cell membranes
T2 sequence (Q8NFJ6 whole entry): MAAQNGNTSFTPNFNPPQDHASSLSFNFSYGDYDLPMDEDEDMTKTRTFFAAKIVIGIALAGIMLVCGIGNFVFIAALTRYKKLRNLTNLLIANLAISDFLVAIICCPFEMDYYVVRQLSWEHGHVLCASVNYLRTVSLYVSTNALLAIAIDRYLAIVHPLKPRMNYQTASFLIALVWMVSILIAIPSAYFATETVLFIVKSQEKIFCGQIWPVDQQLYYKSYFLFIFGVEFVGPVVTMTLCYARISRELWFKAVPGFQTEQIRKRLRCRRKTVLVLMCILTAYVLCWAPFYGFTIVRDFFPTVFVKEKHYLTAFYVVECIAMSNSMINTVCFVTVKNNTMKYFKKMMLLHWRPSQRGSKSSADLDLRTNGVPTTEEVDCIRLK

[4] = Selectivity for ratio of Ki for PKR2 to Ki for PKR1
[5] = target: T2, Prokineticin receptor 2; experiment: Antagonist activity at PKR2 expressed in CHO cell membrane assessed as reduction of Bv8-induced increase in intracellular calcium level at 300 nM; assay type: functional, cell-based; parameters: scale not given: the % may be the effect or the level left; outline: as §1
[6] = target: T1, Prokineticin receptor 1; experiment: Displacement of [I125]MIT from PKR1 expressed in CHO cell membrane; assay type: cell membranes
[7] = target: T2, Prokineticin receptor 2; experiment: Antagonist activity at PKR2 expressed in CHO cell membrane assessed as reduction of Bv8-induced increase in intracellular calcium level at 100 nM; assay type: functional, cell-based; parameters: scale not given: the % may be the effect or the level left; outline: as §1
[8] = target: T1, Prokineticin receptor 1; experiment: Antagonist activity at PKR1 expressed in CHO cell membrane assessed as reduction of Bv8-induced increase in intracellular calcium level at 1 mM; assay type: functional, cell-based; parameters: scale not given: the % may be the effect or the level left; outline: as §1
[9] = target: T1, Prokineticin receptor 1; experiment: Antagonist activity at PKR1 expressed in CHO cell membrane assessed as reduction of Bv8-induced increase in intracellular calcium level at 10 uM; assay type: functional, cell-based; parameters: scale not given: the % may be the effect or the level left; outline: as §1
[10] = target: T2, Prokineticin receptor 2; experiment: Antagonist activity at PKR2 expressed in CHO cell membrane assessed as reduction of Bv8-induced increase in intracellular calcium level at 1 mM; assay type: functional, cell-based; parameters: scale not given: the % may be the effect or the level left; outline: as §1
[11] = target: T2, Prokineticin receptor 2; experiment: Antagonist activity at PKR2 expressed in CHO cell membrane assessed as reduction of Bv8-induced increase in intracellular calcium level at 10 uM; assay type: functional, cell-based; parameters: scale not given: the % may be the effect or the level left; outline: as §1
[12] = target: T1, Prokineticin receptor 1; experiment: Antagonist activity at PKR1 expressed in CHO cell membrane assessed as reduction of Bv8-induced increase in intracellular calcium level at 100 uM; assay type: functional, cell-based; parameters: scale not given: the % may be the effect or the level left; outline: as §1

Activity [1]: 4% | Activity [2]: 52% | pKi [3]: 5.79 | Ratio Ki [4]: 70 | Activity [5]: 6% | pKi [6]: 7.66 | Activity [7]: 48%
Compound: CCc1ccc(Cn2c(=O)nc(NCCNC(=N)N)n(Cc3ccc(OC)cc3)c2=O)cc1

Activity [8]: 0.3% | Activity [9]: 90% | pKi [3]: 4.63 | pKi [6]: 6.36 | Activity [10]: 2% | Activity [11]: 89%
Compound: CCc1ccc(Cn2c(=O)nc(NCCN)n(Cc3ccc(OC)cc3)c2=O)cc1

Activity [12]: 91%
Compound: CCc1ccc(Cn2c(=O)nc(NCCNC3=NCCN3)n(Cc3ccc(OC)cc3)c2=O)cc1

pKi [3]: 4.15 | pKi [6]: 5.33
Compound: CCc1ccc(Cn2c(=O)nc(NCCN=C3NCCN3)n(Cc3ccc(OC)cc3)c2=O)cc1
